Measured values of several laboratories.
Protocols differ between the studies behind these lines.
Target: Serine/threonine-protein kinase TAO3 (TAOK3, Homo sapiens, UniProt Q9H2K8)
Sequence (Q9H2K8 1-898, as in one of the studies): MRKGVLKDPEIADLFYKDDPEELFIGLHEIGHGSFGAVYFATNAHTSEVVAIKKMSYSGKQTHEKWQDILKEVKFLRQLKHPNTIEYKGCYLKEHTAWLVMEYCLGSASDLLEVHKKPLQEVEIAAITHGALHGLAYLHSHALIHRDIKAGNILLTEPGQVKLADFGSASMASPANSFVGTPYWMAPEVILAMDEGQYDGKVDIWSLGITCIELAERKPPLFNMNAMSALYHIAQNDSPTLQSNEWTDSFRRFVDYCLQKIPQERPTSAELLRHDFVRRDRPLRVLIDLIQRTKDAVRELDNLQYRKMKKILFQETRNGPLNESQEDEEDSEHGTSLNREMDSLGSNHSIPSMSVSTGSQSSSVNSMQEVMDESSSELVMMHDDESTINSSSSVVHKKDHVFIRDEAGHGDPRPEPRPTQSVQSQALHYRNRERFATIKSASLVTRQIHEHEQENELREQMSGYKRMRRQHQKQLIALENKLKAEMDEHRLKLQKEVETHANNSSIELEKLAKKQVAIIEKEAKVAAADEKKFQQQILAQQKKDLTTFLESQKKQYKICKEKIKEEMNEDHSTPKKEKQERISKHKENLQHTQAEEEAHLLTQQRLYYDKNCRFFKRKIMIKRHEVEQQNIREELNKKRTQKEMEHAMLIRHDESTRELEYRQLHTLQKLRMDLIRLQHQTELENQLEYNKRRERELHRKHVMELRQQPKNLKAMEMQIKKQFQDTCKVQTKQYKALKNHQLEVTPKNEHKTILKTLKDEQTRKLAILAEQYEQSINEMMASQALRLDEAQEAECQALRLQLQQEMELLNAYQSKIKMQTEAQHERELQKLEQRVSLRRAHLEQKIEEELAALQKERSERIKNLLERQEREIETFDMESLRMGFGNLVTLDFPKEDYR

| SMILES | test | setting | remaining binding |
| --- | --- | --- | --- |
| O=C(NCCCN1CCOCC1)c1ccc(Nc2nccc(-c3cc4ccccc4s3)n2)cc1 | binding, competition with immobilised ligand | 1 µM | 82% |
| c1cncc(-c2cccc(Nc3nccc(NC4CCCCC4)n3)c2)c1 | binding, competition with immobilised ligand | 10 µM | 98% |
| COc1ccnn2ncc(-c3ccnc(N(C)C)n3)c12 | binding | 1 µM | 82% |
| Cn1nc(C(F)(F)F)cc1-c1cnc(N2CCc3cc(S(=O)(=O)Nc4c(F)cc(Cl)cc4F)cc(N4CCCC4=O)c32)nc1 | cell-free assay, competition with immobilised ligand | 1 µM | 93% |
| Cc1cnn2ncc(-c3ccnc(N(C)C)n3)c2c1 | binding | 1 µM | 91% |
| Nc1ncc2c(n1)-c1c([nH]c3ccc(C#CC4CC4)cc13)CCCC2 | binding, competition with immobilised ligand | 1 µM | 89% |
| O=C(NCC1CCOCC1)c1n[nH]cc1NC(=O)c1c(F)cccc1F | binding, competition with immobilised ligand | 1 µM | 45% |
| C[C@@H]1CCN(c2nccc(-c3cnn4ncccc34)n2)C1 | binding | 1 µM | 90% |
| COc1cnc(Nc2cccc(S(N)(=O)=O)c2)nc1N1CCN(c2ccccc2)CC1 | binding, competition with immobilised ligand | 1 µM | 85% |
| C=CC(=O)N1CCC(C(=O)NCC(=O)N2CCN(c3nc(-c4cnc(N)nc4C(F)F)nc(N4CCOCC4)n3)CC2)CC1 | binding, competition with immobilised ligand | 1 µM | 77% |
| N[C@H]1CCN(c2nccc(-c3cnn4ncccc34)n2)C1 | binding | 1 µM | 100% |
| C[C@@H](c1ccc(-n2cnc3c(N)ncnc32)cc1)N1CCc2nn(C)c(Cc3ccccc3)c2C1=O | binding, competition with immobilised ligand | 0.1 µM | 77% |
| Nc1cnc(N2CCc3cc(S(=O)(=O)Nc4c(F)cc(Cl)cc4F)cc(N4CCCC4=O)c32)nc1 | cell-free assay, competition with immobilised ligand | 1 µM | 70% |
| O=C(c1ccc(Nc2ncc(Cl)c(-c3cc4ccccc4s3)n2)cc1)N1CCC(N2CCCC2)CC1 | binding, competition with immobilised ligand | 1 µM | 68% |
| Cn1cc(Cl)c2c(Oc3c(F)cc(Nc4cc(Cl)nc(N)n4)cc3F)ccnc21 | cell-free assay, competition with immobilised ligand | 0.1 µM | 100% |
| Cc1cnc(Nc2ccc(C(=O)N3CCC(N4CCCC4)CC3)cc2)nc1-c1cc2ccccc2s1 | binding, competition with immobilised ligand | 1 µM | 77% |
| C[C@@H]1CN(c2cc(-c3nn(C)c4ccc(OC5(C)CC5)cc34)ncn2)C[C@H](C)O1 | binding, competition with immobilised ligand | 1 µM | 35% |
| F[C@@H]1CCN(c2nccc(-c3cnn4ncccc34)n2)C1 | binding | 1 µM | 55% |
| O=C1CCc2cc(Nc3cc(OC4CCOCC4)c([N+](=O)[O-])cc3Cl)ccc2N1 | cell-free assay, competition with immobilised ligand | 1 µM | 81% |
| CNC(=O)[C@@H]1CC[C@@H](n2c(-c3ccc4cnccc4c3)nc3ccc(C(=O)NCc4cccc(C(N)=O)c4)cc32)C1 | binding, competition with immobilised ligand | 1 µM | 93% |
| c1ccc(N2CCN(Cc3nc4ccccc4[nH]3)CC2)nc1 | binding, competition with immobilised ligand | 1 µM | 86% |
| CN(C)c1ncc(F)c(-c2cnn3ncccc23)n1 | binding | 1 µM | 78% |
